Reference: article PMC5161045 (Journal of Antimicrobial Chemotherapy, 2016)
Converted amounts (≈) assume the structure as drawn. Ends that are not written are not given here.

What was measured:
S. aureus DA29677 = experiment: Bacterial cell survival assay with human defensins; assay type: cell-based, Staphylococcus aureus; details: strain DA29677, NaPB pH 7.4, exponential phase cells, 37°C, 2 h
Summary of the method: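 Exponential-phase cells: overnight TSB culture diluted 1:100 in pre-warmed TSB, shaken 2 h at 37°C, washed once and resuspended in 10 mM sodium phosphate pH 7.4. Diluted to 0.69−4.7 × 10⁴ cfu/mL and exposed to hBD3 at 1 μM or other β-defensins at 10 μM, shaking in a sealed humidified container at 37°C for 2 h. Cells were plated on TSA for cfu. % survival = cfu with peptide/cfu without peptide × 100. Detection limit 1% survival. Mean ± SEM of ≥3 independent determinations.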

[1] = system: S. aureus DA35920 (cycled with PR-39); experiment: MIC of antibiotics by Etest; assay type: cell-based; details: Staphylococcus aureus
Summary of the method: (§1)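 Strains were grown overnight with shaking at 37°C in Mueller–Hinton II broth and diluted to ∼10⁸ cfu/mL in the same broth. They were swabbed onto Mueller–Hinton II agar, an antibiotic Etest strip was applied, and plates were incubated at 37°C for 18–20 h. MIC is the lowest concentration with no visible growth, taken as the consensus of ≥2 independent determinations. Increases over WT were graded 2–5-fold or >5-fold, and EUCAST v5.0 breakpoints were used.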

S. aureus DA28823 (WT) = experiment: MIC of antibiotics by Etest; assay type: cell-based; details: Staphylococcus aureus
Summary of the method: as §1

[2] = system: seven AMP-resistant S. aureus mutants; experiment: MIC of antibiotics by Etest, summary over mutants; assay type: cell-based, Staphylococcus aureus; details: Mueller–Hinton medium; for number of AMP-resistant mutants with reduced/diminished susceptibility: of seven mutants
Summary of the method: as §1

[3] = system: S. aureus DA36424 (cycled with LL-37 and WGH); experiment: MIC of antibiotics by Etest; assay type: cell-based; details: Staphylococcus aureus
Summary of the method: as §1

[4] = system: S. aureus DA37296 (cycled with PR-39); experiment: MIC of antibiotics by Etest; assay type: cell-based; details: Staphylococcus aureus
Summary of the method: as §1

[5] = system: S. aureus DA30557 (cycled with WGH); experiment: MIC of antibiotics by Etest; assay type: cell-based, Staphylococcus aureus; details: for MIC: Staphylococcus aureus
Summary of the method: as §1

[6] = system: S. aureus DA30560 (cycled with no peptide); experiment: MIC of antibiotics by Etest; assay type: cell-based; details: Staphylococcus aureus
Summary of the method: as §1

[7] = system: S. aureus DA29677 (cycled with LL-37); experiment: MIC of antibiotics by Etest; assay type: cell-based; details: Staphylococcus aureus
Summary of the method: as §1

[8] = system: S. aureus DA29680 (cycled with LL-37); experiment: MIC of antibiotics by Etest; assay type: cell-based; details: Staphylococcus aureus
Summary of the method: as §1

[9] = system: S. aureus DA30559 (cycled with WGH); experiment: MIC of antibiotics by Etest; assay type: cell-based; details: Staphylococcus aureus
Summary of the method: as §1

Solubility limit in MIEM = assay type: physicochemical; details: in MIEM (mammalian ionic environment medium, without NaCl, pH 7.4)
S. aureus DA36424 = experiment: Bacterial cell survival assay with human defensins; assay type: cell-based, Staphylococcus aureus; details: strain DA36424; 10 μM peptide, NaPB pH 7.4, exponential phase cells, 37°C, 2 h

## GIGDPVTCLKSGAICHPVFCPRRYKQIGTCGLPGTKCCKKP (also: bicyclic or more (positions not given here)) [hBD2]
S. aureus DA29677; 10 μM peptide
  resistance to human β-defensin, relative to WT (in words): increased resistance

## CN[C@H](CC(C)C)C(=O)N[C@H]1C(=O)N[C@@H](CC(N)=O)C(=O)N[C@H]2C(=O)N[C@H]3C(=O)N[C@H](C(=O)N[C@H](C(=O)O)c4cc(O)cc(O)c4-c4cc3ccc4O)[C@H](O)c3ccc(c(Cl)c3)Oc3cc2cc(c3O[C@@H]2O[C@H](CO)[C@@H](O)[C@H](O)[C@H]2O[C@H]2C[C@](C)(N)[C@H](O)[C@H](C)O2)Oc2ccc(cc2Cl)[C@H]1O [VAN, vancomycin]
[1]
  MIC: 2 mg/L
S. aureus DA28823 (WT)
  MIC: 1.5 mg/L
[2]
  susceptibility of all seven AMP-resistant mutants relative to WT (in words): little to no change in susceptibility
[3]
  MIC: 2 mg/L
[4]
  MIC: 2 mg/L
[5]
  MIC: 2 mg/L
[6]
  MIC: 1.5 mg/L
[7]
  MIC: 2 mg/L
[8]
  MIC: 2 mg/L
[9]
  MIC: 1.5 mg/L

## CN(C)c1cc(NC(=O)CNC(C)(C)C)c(O)c2c1C[C@H]1C[C@H]3[C@H](N(C)C)C(O)=C(C(N)=O)C(=O)[C@@]3(O)C(O)=C1C2=O [TGC, tigecycline]
[1]
  MIC: 0.125 mg/L
S. aureus DA28823 (WT)
  MIC: 0.094 mg/L
[2]
  number of AMP-resistant mutants with reduced/diminished susceptibility: two of seven
[3]
  MIC: 0.19 mg/L
[4]
  MIC: 0.125 mg/L
[5]
  MIC: 0.094 mg/L
[6]
  MIC: 0.094 mg/L
[7]
  MIC: 0.094 mg/L
[8]
  MIC: 0.19 mg/L
[9]
  MIC: 0.094 mg/L

## CC(=O)NC[C@H]1CN(c2ccc(N3CCOCC3)c(F)c2)C(=O)O1 [LZD, linezolid]
[1]
  MIC: 1 mg/L
S. aureus DA28823 (WT)
  MIC: 2 mg/L
[3]
  MIC: 2 mg/L
[4]
  MIC: 2 mg/L
[5]
  MIC: 2 mg/L
[6]
  MIC: 2 mg/L
[7]
  MIC: 1.5 mg/L
[8]
  MIC: 1.5 mg/L
[9]
  MIC: 1 mg/L

## C[C@H]1c2cccc(O)c2C(=O)C2=C(O)[C@]3(O)C(=O)C(C(N)=O)=C(O)[C@@H](N(C)C)[C@@H]3[C@@H](O)[C@@H]21 [DOX, doxycycline]
[1]
  MIC: 0.094 mg/L
[3]
  MIC: 0.25 mg/L
[4]
  MIC: 0.125 mg/L
[5]
  MIC: 0.094 mg/L
[7]
  MIC: 0.125 mg/L
[8]
  MIC: 0.094 mg/L
[9]
  MIC: 0.125 mg/L

## CO[C@H]1/C=C/O[C@@]2(C)Oc3c(C)c(O)c4c(O)c(c(/C=N/N5CCN(C)CC5)c(O)c4c3C2=O)NC(=O)/C(C)=C\C=C\[C@H](C)[C@H](O)[C@@H](C)[C@@H](O)[C@@H](C)[C@H](OC(C)=O)[C@@H]1C [RIF, rifampicin]
[1]
  MIC: 0.016 mg/L
S. aureus DA28823 (WT)
  MIC: 0.012 mg/L
[3]
  MIC: 0.012 mg/L
[4]
  MIC: 0.008 mg/L
[5]
  MIC: 0.012 mg/L
[6]
  MIC: 0.012 mg/L
[7]
  MIC: 0.008 mg/L
[8]
  MIC: 0.012 mg/L
[9]
  MIC: 0.016 mg/L

## DHYNCVSSGGQCLYSACPIFTKIQGTCYRGKAKCCK (also: bicyclic or more (positions not given here)) [hBD1]
S. aureus DA29677; 10 μM peptide
  resistance to human β-defensin, relative to WT (in words): increased resistance

## CCC[C@@H]1C[C@@H](C(=O)N[C@@H]([C@H]2O[C@H](SC)[C@H](O)[C@@H](O)[C@H]2O)[C@H](C)Cl)N(C)C1 [CLI, clindamycin]
[1]
  MIC: 0.094 mg/L
S. aureus DA28823 (WT)
  MIC: 0.094 mg/L
[3]
  MIC: 0.125 mg/L
[4]
  MIC: 0.125 mg/L
[5]
  MIC: 0.064 mg/L
[6]
  MIC: 0.094 mg/L
[7]
  MIC: 0.047 mg/L
[8]
  MIC: 0.094 mg/L
[9]
  MIC: 0.064 mg/L

## CC[C@H]1OC(=O)[C@H](C)[C@@H](O[C@H]2C[C@@](C)(OC)[C@@H](O)[C@H](C)O2)[C@H](C)[C@@H](O[C@@H]2O[C@H](C)C[C@H](N(C)C)[C@H]2O)[C@](C)(O)C[C@@H](C)C(=O)[C@H](C)[C@@H](O)[C@]1(C)O [ERY, erythromycin]
[1]
  MIC: 0.38 mg/L
S. aureus DA28823 (WT)
  MIC: 0.19 mg/L
[2]
  number of AMP-resistant mutants with reduced/diminished susceptibility: two of seven
[3]
  MIC: 0.25 mg/L
[4]
  MIC: 0.38 mg/L
[5]
  MIC: 0.125 mg/L
[6]
  MIC: 0.19 mg/L
[7]
  MIC: 0.19 mg/L
[8]
  MIC: 0.19 mg/L
[9]
  MIC: 0.125 mg/L

## CNC(C)C1CCC(N)C(OC2C(N)CC(N)C(OC3OCC(C)(O)C(NC)C3O)C2O)O1 (centres unmarked) [GEN, gentamicin]
[1]
  MIC: 0.25 mg/L
S. aureus DA28823 (WT)
  MIC: 0.125 mg/L
[2]
  number of AMP-resistant mutants with reduced/diminished susceptibility: Four of seven
[3]
  MIC: 0.19 mg/L
[4]
  MIC: 0.5 mg/L
[5]
  MIC: 1 mg/L
[5]; strain DA30557 (passaged with WGH), relative to WT, Etest
  increase in MIC: 8 fold
[6]
  MIC: 0.125 mg/L
[7]
  MIC: 0.094 mg/L
[8]
  MIC: 0.094 mg/L
[9]
  MIC: 0.38 mg/L

## GIINTLQKYYCRVRGGRCAVLSCLPKEEQIGKCSTRGRKCCRRKK (also: bicyclic or more (positions not given here)) [hBD3]
S. aureus DA29677; 1 μM peptide
  resistance to human β-defensin, relative to WT (in words): increased resistance

## teicoplanin [TEC]
[2]
  susceptibility of all seven AMP-resistant mutants relative to WT (in words): diminished susceptibility

## CN(C)[C@@H]1C(O)=C(C(N)=O)C(=O)[C@@]2(O)C(O)=C3C(=O)c4c(O)cccc4[C@@](C)(O)[C@H]3C[C@@H]12 [TET, tetracycline]
[1]
  MIC: 0.125 mg/L
S. aureus DA28823 (WT)
  MIC: 0.094 mg/L
[2]
  number of AMP-resistant mutants with reduced/diminished susceptibility: six of seven
[3]
  MIC: 0.25 mg/L
[4]
  MIC: 0.19 mg/L
[5]
  MIC: 0.25 mg/L
[6]
  MIC: 0.094 mg/L
[7]
  MIC: 0.19 mg/L
[8]
  MIC: 0.25 mg/L
[9]
  MIC: 0.19 mg/L

## O=C(N[C@H](CO)[C@H](O)c1ccc([N+](=O)[O-])cc1)C(Cl)Cl [CHL, chloramphenicol]
[1]
  MIC: 3 mg/L
S. aureus DA28823 (WT)
  MIC: 4 mg/L
[3]
  MIC: 4 mg/L
[4]
  MIC: 6 mg/L
[5]
  MIC: 4 mg/L
[6]
  MIC: 4 mg/L
[7]
  MIC: 6 mg/L
[8]
  MIC: 4 mg/L
[9]
  MIC: 4 mg/L

## CCO/N=C(\C(=O)N[C@@H]1C(=O)N2C(C(=O)[O-])=C(Sc3nc(-c4cc[n+](C)cc4)cs3)CS[C@H]12)c1nsc(N)n1 [CFT, ceftaroline]
[1]
  MIC: 0.19 mg/L
S. aureus DA28823 (WT)
  MIC: 0.25 mg/L
[3]
  MIC: 0.38 mg/L
[4]
  MIC: 0.25 mg/L
[5]
  MIC: 0.38 mg/L
[6]
  MIC: 0.25 mg/L
[7]
  MIC: 0.19 mg/L
[8]
  MIC: 0.25 mg/L
[9]
  MIC: 0.38 mg/L

## CC[C@H](C)[C@H](NC(=O)[C@H](CCCCN)NC(=O)[C@H](CCC(=O)O)NC(=O)[C@H](CCCCN)NC(=O)[C@H](CO)NC(=O)[C@H](CCCCN)NC(=O)[C@H](CCCNC(=N)N)NC(=O)[C@H](Cc1ccccc1)NC(=O)[C@H](Cc1ccccc1)NC(=O)[C@H](CC(=O)O)NC(=O)CNC(=O)[C@H](CC(C)C)NC(=O)[C@@H](N)CC(C)C)C(=O)NCC(=O)N[C@@H](CCCCN)C(=O)N[C@@H](CCC(=O)O)C(=O)N[C@@H](Cc1ccccc1)C(=O)N[C@@H](CCCCN)C(=O)N[C@@H](CCCNC(=N)N)C(=O)N[C@H](C(=O)N[C@H](C(=O)N[C@@H](CCC(N)=O)C(=O)N[C@@H](CCCNC(=N)N)C(=O)N[C@H](C(=O)N[C@@H](CCCCN)C(=O)N[C@@H](CC(=O)O)C(=O)N[C@@H](Cc1ccccc1)C(=O)N[C@@H](CC(C)C)C(=O)N[C@@H](CCCNC(=N)N)C(=O)N[C@@H](CC(N)=O)C(=O)N[C@@H](CC(C)C)C(=O)N[C@H](C(=O)N1CCC[C@H]1C(=O)N[C@@H](CCCNC(=N)N)C(=O)N[C@H](C(=O)N[C@@H](CCC(=O)O)C(=O)N[C@@H](CO)C(=O)O)[C@@H](C)O)C(C)C)[C@@H](C)CC)C(C)C)[C@@H](C)CC [LL-37]
Solubility limit in MIEM
  solubility limit: ~0.55 mg/mL (≈ 122 µM)

## polymyxin B [PMB]
[2]
  number of AMP-resistant mutants with reduced/diminished susceptibility: three of seven

## AFTCHCRRSCYSTEYSYGTCTVMGINHRFCCL (bicyclic or more) [HNP6]
S. aureus DA36424
  bacterial survival after defensin exposure, relative to WT (in words): significantly reduced survival
